Results on one compound are retold here after ChEMBL document CHEMBL4219255, “Targeting Transient Receptor Potential Vanilloid 1 (TRPV1) Channel Softly: The Discovery of Passerini Adducts as a Topical Treatment for Inflammatory Skin Disorders” (J Med Chem, 2018).

The source made the active and inactive calls. The rule behind the calls is not given here.

The nature of series [1]: Drug metabolism in human liver S9 fraction assessed as residual substrate levels at 50 uM up to 60 mins by HPLC-UV analysis. The series is classed as ADME, subcellular. The note with it: read-out: Stability.
Series [2] is described as follows: Drug metabolism in human fibroblast cells assessed as residual substrate levels at 50 uM up to 120 mins by HPLC-UV analysis. The settings on record: read-out: Stability. The series is classed as ADME, cell-based.
Series [3] has as its system Mus musculus. Nature of the series: Antipruritic activity in C57BL/6 mouse histaminergic pruritus model assessed as reduction in licking behavior at 100 ug administered as intraplantar injection pretreated for 30 mins followed by histamine addition measured 10 to 20 mins post histamine instillation. Type of series: functional, organism-based.
Series [4] concerns Mus musculus. The series is described as follows: Analgesic activity in CFA-induced thermal hyperalgesia C57BL/6 mouse model assessed as reduction in CFA-induced ipsilateral paw withdrawal latency at 10 mg/kg, iv treated at 24 hrs post CFA injection measured at 60 mins post dose. Type of series: functional, organism-based.
Series [5] is described as follows: Drug metabolism in human HaCaT cells assessed as residual substrate levels at 25 uM up to 240 mins by HPLC-UV analysis. Type of series: ADME, cell-based. The settings on record: read-out: Stability.
The subject of series [6] is Mus musculus. The series is described as follows: Analgesic activity in CFA-induced thermal hyperalgesia C57BL/6 mouse model assessed as reduction in CFA-induced ipsilateral paw withdrawal latency at 1 mg/kg, iv treated at 24 hrs post CFA injection measured at 30 to 60 mins post dose. Type of series: functional, organism-based.
A short description of series [7]: Drug metabolism in human liver cytosol assessed as sulfate conjugate formation at 50 uM in presence of UDPGA after 60 mins by LC-ESI-MS analysis. The series is classed as ADME, subcellular. The note with it: 1 h.
In series [8] the test system is Mus musculus. The series is described as follows: Analgesic activity in CFA-induced thermal hyperalgesia C57BL/6 mouse model assessed as reduction in latency time required to elicit paw withdrawal in response to radiant heat applied to the plantar surface of a hind paw at 10 to 100 ug administered as intraplantar injection treated at 24 hrs post CFA injection measured at 90 mins post dose. The series is classed as functional, organism-based.

A short description of series [9]: Drug metabolism in human keratinocytes assessed as residual substrate levels at 50 uM up to 120 mins by HPLC-UV analysis. The series is classed as ADME, cell-based, Keratinocyte. The settings on record: read-out: Stability.
A short description of series [10]: Drug metabolism in human plasma assessed as residual substrate levels at 100 uM up to 20 mins by HPLC-UV analysis. The settings on record: read-out: Stability. The series is classed as ADME, cell-free.
The target in series [11] is Transient receptor potential cation channel subfamily V member 1 (Rattus norvegicus) (UniProt O35433). Nature of the series: Modulatory activity against TRPV1 in Wistar rat neonatal dorsal root ganglia assessed as reduction in capsaicin-evoked action potential by measuring mean spike frequency ratio (P2/P1) at 10 uM by microelectrode array analysis (reference value: 0.87 +/- 0.04). In a few lines: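 Capsaicin-evoked action potential firing recorded with test agent at 10 µM. Response expressed as the P2/P1 mean spike frequency ratio.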

Another series has as its target T1, Liver carboxylesterase 1 (Homo sapiens, UniProt P23141).
T1 sequence (P23141 whole entry): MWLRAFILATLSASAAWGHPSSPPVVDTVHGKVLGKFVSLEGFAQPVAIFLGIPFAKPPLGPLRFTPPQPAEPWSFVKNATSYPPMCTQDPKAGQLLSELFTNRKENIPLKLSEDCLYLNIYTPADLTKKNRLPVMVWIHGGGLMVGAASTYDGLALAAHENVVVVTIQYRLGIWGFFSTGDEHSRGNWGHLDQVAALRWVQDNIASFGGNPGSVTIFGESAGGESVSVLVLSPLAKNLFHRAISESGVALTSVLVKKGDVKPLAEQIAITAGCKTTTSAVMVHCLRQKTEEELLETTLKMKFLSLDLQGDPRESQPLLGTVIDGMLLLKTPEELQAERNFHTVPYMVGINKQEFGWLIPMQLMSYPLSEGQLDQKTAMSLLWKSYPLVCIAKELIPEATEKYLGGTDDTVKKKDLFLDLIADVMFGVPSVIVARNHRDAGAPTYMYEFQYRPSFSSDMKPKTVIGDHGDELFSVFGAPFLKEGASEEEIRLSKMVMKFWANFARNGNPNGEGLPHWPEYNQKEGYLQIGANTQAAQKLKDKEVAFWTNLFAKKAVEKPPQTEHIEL
The series is described as follows: Drug metabolism assessed as recombinant human CE1-mediated compound hydrolysis by measuring rate constant at 50 uM up to 30 mins by LC-UV analysis. The series is classed as ADME. The note with it: 0.5 h. In a few lines:
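Recombinant human carboxylesterase isoforms 1 and 2 were each incubated with the test ester. Hydrolysis was followed by HPLC-UV, tracking the disappearance of the substrate over incubation time relative to the initial amount. Chromatograms were also checked for peaks of the expected hydrolysis metabolites.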

Series [12] relates to Mus musculus. Nature of the series: Effect on thermal nociception of the contralateral paw in CFA-induced thermal hyperalgesia C57BL/6 mouse model at 10 to 100 ug administered as intraplantar injection treated at 24 hrs post CFA injection measure up to 120 mins. Type of series: ADME, organism-based. The note with it: in vivo, other.
In series [13] the test system is Mus musculus. Nature of the series: Effect on thermal nociception of the contralateral paw in CFA-induced thermal hyperalgesia C57BL/6 mouse model at 1 to 10 mg/kg, iv treated at 24 hrs post CFA injection. The note with it: in vivo. The series is classed as ADME, organism-based.
A short description of series [14]: Drug metabolism in human liver microsomes assessed as sulfate conjugate formation at 50 uM in presence of UDPGA after 60 mins by LC-ESI-MS analysis. The series is classed as ADME, microsome. The settings on record: 1 h. A general note: Microsomes from liver hold many membrane-bound enzymes, among them those of drug oxidation.
Series [15] has as its system Mus musculus. Nature of the series: Analgesic activity in CFA-induced thermal hyperalgesia C57BL/6 mouse model assessed as reduction in CFA-induced ipsilateral paw withdrawal administered intravenously treated for 24 hrs post CFA injection. The series is classed as functional, organism-based.
Series [16] relates to Mus musculus. The series is described as follows: Analgesic activity in CFA-induced thermal hyperalgesia C57BL/6 mouse model assessed as reduction in CFA-induced ipsilateral paw withdrawal latency at 3 mg/kg, iv treated at 24 hrs post CFA injection measured at 60 to 90 mins post dose. The series is classed as functional, organism-based.
In series [17] the test system is Mus musculus. Nature of the series: Analgesic activity in CFA-induced thermal hyperalgesia C57BL/6 mouse model assessed as reduction in latency time required to elicit paw withdrawal in response to radiant heat applied to the plantar surface of a hind paw at 10 to 100 ug administered as intraplantar injection treated at 24 hrs post CFA injection measured at 30 mins post dose. The series is classed as functional, organism-based.

Series [18] relates to Mus musculus. Nature of the series: Analgesic activity in CFA-induced thermal hyperalgesia C57BL/6 mouse model assessed as reduction in latency time required to elicit paw withdrawal in response to radiant heat applied to the plantar surface of a hind paw administered as intraplantar injection treated at 24 hrs post CFA injection measured every 30 mins up to 120 mins post dose. The series is classed as functional, organism-based.

Chain of Transient receptor potential cation channel subfamily V member 1 (Rattus norvegicus) (O35433 whole entry): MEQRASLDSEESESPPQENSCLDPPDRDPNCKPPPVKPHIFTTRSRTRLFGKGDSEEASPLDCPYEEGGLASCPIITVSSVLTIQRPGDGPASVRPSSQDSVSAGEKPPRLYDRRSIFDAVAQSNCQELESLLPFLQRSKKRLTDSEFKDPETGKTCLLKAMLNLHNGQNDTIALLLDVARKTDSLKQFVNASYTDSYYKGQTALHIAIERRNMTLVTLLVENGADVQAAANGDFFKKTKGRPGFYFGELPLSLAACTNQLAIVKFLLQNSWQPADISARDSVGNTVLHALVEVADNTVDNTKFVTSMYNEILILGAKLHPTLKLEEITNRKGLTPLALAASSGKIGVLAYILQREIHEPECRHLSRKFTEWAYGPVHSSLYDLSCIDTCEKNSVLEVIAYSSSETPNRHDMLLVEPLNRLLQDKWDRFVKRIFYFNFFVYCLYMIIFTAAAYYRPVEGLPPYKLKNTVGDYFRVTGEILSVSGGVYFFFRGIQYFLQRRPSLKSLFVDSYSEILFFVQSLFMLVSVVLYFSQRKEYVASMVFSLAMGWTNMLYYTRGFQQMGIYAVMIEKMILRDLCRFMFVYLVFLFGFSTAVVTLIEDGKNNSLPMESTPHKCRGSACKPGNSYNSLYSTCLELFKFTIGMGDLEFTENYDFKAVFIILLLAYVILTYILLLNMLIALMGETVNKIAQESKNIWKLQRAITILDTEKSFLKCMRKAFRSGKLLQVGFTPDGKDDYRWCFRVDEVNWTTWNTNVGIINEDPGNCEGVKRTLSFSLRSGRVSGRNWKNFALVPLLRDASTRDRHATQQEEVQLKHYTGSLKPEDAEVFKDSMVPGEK

Take `CCCCCCCCCCCC(=O)OCC(=O)NCc1cc(OC)c(O)cc1I`: in series [1], the remaining at 1 h, 50 µM was 0%. Also, the remaining at 2 h, 50 µM came to 13.3% in [2] and 22.6% in series [9]. Moreover, the outcome in the series with Mus musculus [3], in the series on Mus musculus [4], in the series with Mus musculus [6], in the series on Mus musculus [8], in the series with Mus musculus [16] and in the series with Mus musculus [17] was Active. The remaining at 4 h, 25 µM in series [5] was 98.6%. In addition, the Drug metabolism entry in series [7] and in series [14] was “Metabolite_Notdetected” throughout. The remaining at 20 min, 100 µM in series [10] turned out to be 82%. Further, in series [11], the Ratio worked out at 0.53. Besides, at Liver carboxylesterase 1, the K was determined as 0.0255 min⁻¹. The Activity result in the series on Mus musculus [12] was “Non-Toxic”; in the series on Mus musculus [13], “Non-Toxic”; in the series on Mus musculus [15] it was “Dose-dependent effect”; in the series with Mus musculus [18], “Dose-dependent effect”.
